Test results from ChEMBL document CHEMBL1275556, “High prevalence of plasmid-mediated quinolone resistance genes qnr and aac(6')-Ib-cr in clinical isolates of Enterobacteriaceae from nine teaching hospitals in China” (2008).
Values after ≈ are worked out from the molar mass of the structure shown.

Legend:
[1] = test system: Escherichia coli; assay: Antimicrobial activity against aac(6')-Ib-cr-positive Escherichia coli FJ3T harboring wild-type GyrA, ParC, GyrB and qnrB genes by agar dilution method
[2] = test system: Enterobacter cloacae; assay: Antimicrobial activity against aac(6')-Ib-cr-negative Enterobacter cloacae WH42T harboring qnrA gene by agar dilution method; format: functional
[3] = test system: Citrobacter freundii; assay: Antimicrobial activity against aac(6')-Ib-cr-positive Citrobacter freundii TJ15T harboring wild-type GyrA, ParC, GyrB genes by agar dilution method; format: functional
Summary of the method: (§1)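 MICs were determined by the CLSI agar dilution method (M7-A7) and interpreted against CLSI M100-S17 breakpoints.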

[4] = test system: Enterobacter cloacae; assay: Antimicrobial activity against aac(6')-Ib-cr-negative Enterobacter cloacae SH39 harboring GyrA S83I, ParC S80I mutant, wild-type GyrB and qnrA genes by agar dilution method; format: functional
[5] = test system: Citrobacter freundii; assay: Antimicrobial activity against aac(6')-Ib-cr-positive Citrobacter freundii JN1T by agar dilution method; format: functional; summary of the method: as §1
[6] = test system: Citrobacter freundii; assay: Antimicrobial activity against aac(6')-Ib-cr-negative Citrobacter freundii JN64T harboring qnrA gene by agar dilution method; format: functional; summary of the method: as §1
[7] = test system: Citrobacter freundii; assay: Antimicrobial activity against aac(6')-Ib-cr-positive Citrobacter freundii JS33 harboring GyrA T83I mutant, wild-type ParC, GyrB, qnrA and qnrB genes by agar dilution method; format: functional; summary of the method: as §1
[8] = test system: Klebsiella pneumoniae; assay: Antimicrobial activity against aac(6')-Ib-cr-positive Klebsiella pneumoniae WH99 harboring wild-type GyrA, ParC, GyrB and qnrB genes by agar dilution method; format: functional
Summary of the method: (§2)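 MICs were determined on clinical isolates by CLSI agar dilution (M7-A7) and interpreted against CLSI M100-S17 breakpoints.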

[9] = test system: Enterobacter cloacae; assay: Antimicrobial activity against aac(6')-Ib-cr-negative Enterobacter cloacae WH42 harboring wild-type GyrA, ParC, GyrB and qnrA genes by agar dilution method; format: functional
[10] = test system: Enterobacter cloacae; assay: Antimicrobial activity against aac(6')-Ib-cr-negative Enterobacter cloacae FJ67T harboring qnrS gene by agar dilution method; format: functional
[11] = test system: Klebsiella pneumoniae; assay: Antimicrobial activity against aac(6')-Ib-cr-positive Klebsiella pneumoniae GZ40 harboring GyrA S83I, ParC S80I mutant, wild-type GyrB and qnrB genes by agar dilution method; format: functional; summary of the method: as §1
[12] = test system: Klebsiella pneumoniae; assay: Antimicrobial activity against aac(6')-Ib-cr-negative Klebsiella pneumoniae SY22 harboring GyrA S83I, ParC S80I mutant, wild-type GyrB and qnrS genes by agar dilution method; format: functional; summary of the method: as §1
[13] = test system: Citrobacter freundii; assay: Antimicrobial activity against aac(6')-Ib-cr-positive Citrobacter freundii JN1 harboring GyrA T83I, ParC S80I mutant, wild-type GyrB and qnrA genes by agar dilution method; format: functional; summary of the method: as §1
[14] = test system: Enterobacter cloacae; assay: Antimicrobial activity against aac(6')-Ib-cr-positive Enterobacter cloacae FJ63T harboring qnrS gene by agar dilution method; format: functional
[15] = test system: Citrobacter freundii; assay: Antimicrobial activity against aac(6')-Ib-cr-positive Citrobacter freundii PU55 harboring GyrA T83I, ParC S80I mutant, wild-type GyrB, qnrA genes by agar dilution method; format: functional; summary of the method: as §1
[16] = test system: Enterobacter cloacae; assay: Antimicrobial activity against aac(6')-Ib-cr-negative Enterobacter cloacae FJ67 harboring […] and qnrS genes by agar dilution method; format: functional
[17] = test system: Escherichia coli; assay: Antimicrobial activity against aac(6')-Ib-cr-positive Escherichia coli FJ3 harboring GyrA S83L, ParC S80R mutant, wild-type GyrB and qnrB genes by agar dilution method; format: functional; summary of the method: as §1
[18] = test system: Klebsiella pneumoniae; assay: Antimicrobial activity against aac(6')-Ib-cr-positive Klebsiella pneumoniae JN41T harboring qnrB gene by agar dilution method; format: functional
Summary of the method: (§3)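 Transconjugants were made by conjugating a qnr/aac(6')-Ib-cr donor with azide-resistant E. coli J53. Selection used Trypticase soy agar with sodium azide 150 µg/ml and sulfamethoxazole 180 µg/ml. […] MICs were read by CLSI agar dilution (M7-A7) and interpreted per M100-S17.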

[19] = test system: Klebsiella pneumoniae; assay: Antimicrobial activity against aac(6')-Ib-cr-positive Klebsiella pneumoniae SY26T harboring wild-type GyrA, ParC, GyrB and qnrB genes by agar dilution method; format: functional
Summary of the method: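 Transconjugants were made by conjugating a qnr/aac(6')-Ib-cr donor with azide-resistant E. coli J53. MICs were read by CLSI agar dilution (M7-A7) and interpreted per M100-S17.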

[20] = test system: Klebsiella pneumoniae; assay: Antimicrobial activity against aac(6')-Ib-cr-positive Klebsiella pneumoniae SY26 harboring GyrA S83I, ParC S80I mutant, wild-type GyrB and qnrB genes by agar dilution method; format: functional; summary of the method: as §2
[21] = test system: Klebsiella pneumoniae; assay: Antimicrobial activity against aac(6')-Ib-cr-negative Klebsiella pneumoniae SY22T harboring qnrS gene by agar dilution method; format: functional; summary of the method: as §1
[22] = test system: Klebsiella pneumoniae; assay: Antimicrobial activity against aac(6')-Ib-cr-positive Klebsiella pneumoniae JN132T harboring qnrB gene by agar dilution method; format: functional; summary of the method: as §3
[23] = test system: Enterobacter cloacae; assay: Antimicrobial activity against aac(6')-Ib-cr-negative Enterobacter cloacae GZ47 harboring qnrB and qnrS genes by agar dilution method; format: functional
[24] = test system: Enterobacter cloacae; assay: Antimicrobial activity against aac(6')-Ib-cr-negative Enterobacter cloacae GZ51T harboring qnrA gene by agar dilution method; format: functional
[25] = test system: Enterobacter cloacae; assay: Antimicrobial activity against aac(6')-Ib-cr-negative Enterobacter cloacae GZ47T harboring qnrB gene by agar dilution method; format: functional
[26] = test system: Citrobacter freundii; assay: Antimicrobial activity against aac(6')-Ib-cr-positive Citrobacter freundii TJ15 harboring GyrA T83I, ParC S80I mutant, wild-type GyrB, qnrB genes by agar dilution method; format: functional; summary of the method: as §1
[27] = test system: Enterobacter cloacae; assay: Antimicrobial activity against aac(6')-Ib-cr-negative Enterobacter cloacae GZ51 harboring qnrA gene by agar dilution method; format: functional
[28] = test system: Enterobacter cloacae; assay: Antimicrobial activity against aac(6')-Ib-cr-positive Enterobacter cloacae FJ63 harboring GyrA S83I, GyrA D87A, ParC S80I mutant, wild-type GyrB and qnrS genes by agar dilution method; format: functional
[29] = test system: Klebsiella pneumoniae; assay: Antimicrobial activity against aac(6')-Ib-cr-positive Klebsiella pneumoniae JN41 harboring GyrA S83I, ParC S80I mutant, wild-type GyrB and qnrB genes by agar dilution method; format: functional; summary of the method: as §2
[30] = test system: Citrobacter freundii; assay: Antimicrobial activity against aac(6')-Ib-cr-negative Citrobacter freundii JN64 harboring GyrA T83I, wild-type ParC, GyrB and qnrA genes by agar dilution method; format: functional; summary of the method: as §1
[31] = test system: Klebsiella pneumoniae; assay: Antimicrobial activity against aac(6')-Ib-cr-positive Klebsiella pneumoniae JN132 harboring GyrA S83I, ParC S80I mutant, wild-type GyrB and qnrB genes by agar dilution method; format: functional; summary of the method: as §2
[32] = test system: Escherichia coli; assay: Antimicrobial activity against aac(6')-Ib-cr-negative Escherichia coli PU12 harboring GyrA S83L mutant, wild-type GyrB, ParC and qnrS genes by agar dilution method; format: functional; summary of the method: as §1
[33] = test system: Enterobacter cloacae; assay: Antimicrobial activity against aac(6')-Ib-cr-negative Enterobacter cloacae FJ61 harboring GyrA S83I, GyrA D87A, ParC S80I mutant, wild-type GyrB and qnrS genes by agar dilution method; format: functional
[34] = test system: Escherichia coli; assay: Antimicrobial activity against aac(6')-Ib-cr-negative Escherichia coli PU12T harboring wild-type GyrA, GyrB, ParC and qnrS genes by agar dilution method; format: functional; summary of the method: as §1
[35] = test system: Klebsiella pneumoniae; assay: Antimicrobial activity against aac(6')-Ib-cr-positive Klebsiella pneumoniae WH99T harboring qnrB gene by agar dilution method; format: functional; summary of the method: as §3

Compound: CC(C)(O/N=C(\C(=O)N[C@@H]1C(=O)N2C(C(=O)[O-])=C(C[n+]3ccccc3)CS[C@H]12)c1csc(N)n1)C(=O)O [CEFTAZIDIME]
- MIC [1]: 2 µg/mL (≈ 3.66 µM)
- MIC [2]: 16 µg/mL (≈ 29.3 µM)
- MIC [3]: 2 µg/mL (≈ 3.66 µM)
- MIC [4]: 2 µg/mL (≈ 3.66 µM)
- MIC [5]: 1 µg/mL (≈ 1.83 µM)
- MIC [6]: 2 µg/mL (≈ 3.66 µM)
- MIC [7]: 16 µg/mL (≈ 29.3 µM)
- MIC [8]: 16 µg/mL (≈ 29.3 µM)
- MIC [9]: 256 µg/mL (≈ 468 µM)
- MIC [10]: 4 µg/mL (≈ 7.32 µM)
- MIC [11]: 256 µg/mL (≈ 468 µM)
- MIC [12]: 4 µg/mL (≈ 7.32 µM)
- MIC [13]: 64 µg/mL (≈ 117 µM)
- MIC [14]: 4 µg/mL (≈ 7.32 µM)
- MIC [15]: 64 µg/mL (≈ 117 µM)
- MIC [16]: 4 µg/mL (≈ 7.32 µM)
- MIC [17]: 4 µg/mL (≈ 7.32 µM)
- MIC [18]: 1 µg/mL (≈ 1.83 µM)
- MIC [19]: 16 µg/mL (≈ 29.3 µM)
- MIC [20]: 256 µg/mL (≈ 468 µM)
- MIC [21]: 1 µg/mL (≈ 1.83 µM)
- MIC [22]: 32 µg/mL (≈ 58.5 µM)
- MIC [23]: 128 µg/mL (≈ 234 µM)
- MIC [24]: 32 µg/mL (≈ 58.5 µM)
- MIC [25]: 2 µg/mL (≈ 3.66 µM)
- MIC [26]: 4 µg/mL (≈ 7.32 µM)
- MIC [27]: 64 µg/mL (≈ 117 µM)
- MIC [28]: 128 µg/mL (≈ 234 µM)
- MIC [29]: 2 µg/mL (≈ 3.66 µM)
- MIC [30]: 64 µg/mL (≈ 117 µM)
- MIC [31]: 32 µg/mL (≈ 58.5 µM)
- MIC [32]: 4 µg/mL (≈ 7.32 µM)
- MIC [33]: 16 µg/mL (≈ 29.3 µM)
- MIC [34]: 1 µg/mL (≈ 1.83 µM)
- MIC [35]: 4 µg/mL (≈ 7.32 µM)
